The values below come from ChEMBL document CHEMBL4020725, “Design and synthesis of novel xanthine derivatives as potent and selective A2B adenosine receptor antagonists for the treatment of chronic inflammatory airway diseases” (Eur J Med Chem, 2017).

What is called inhibition is the change of the read-out against control, counted positive when it falls. High values mean strong suppression, low ones little suppression. The term Ki denotes the equilibrium dissociation constant of an inhibitor or competing ligand from its target.

Experiment [1] concerns the target T1, Adenosine receptor A3 (Homo sapiens) (UniProt P0DMS8).
T1 sequence (whole entry): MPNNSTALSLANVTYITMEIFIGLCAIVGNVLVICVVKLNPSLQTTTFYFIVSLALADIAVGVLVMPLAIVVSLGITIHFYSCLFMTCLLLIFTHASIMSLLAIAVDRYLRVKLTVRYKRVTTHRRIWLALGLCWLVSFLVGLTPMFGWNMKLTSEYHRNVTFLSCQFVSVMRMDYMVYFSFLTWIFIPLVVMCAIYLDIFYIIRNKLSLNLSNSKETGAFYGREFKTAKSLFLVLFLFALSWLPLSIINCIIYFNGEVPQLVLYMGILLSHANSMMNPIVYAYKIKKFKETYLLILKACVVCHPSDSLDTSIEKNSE
In words: Displacement of [3H]-HEMADO from human adenosine A3 receptor expressed in HEK293 cell membranes at 1 uM after 90 mins relative to control. The gist of the method:
(§1)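 Membranes from HEK-293 cells stably transfected with human A1, A2A or A3 receptor, pretreated with 1 U/ml ADA. Membranes are incubated 90 min at room temperature with gentle agitation. Tracer and buffer per receptor: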
In general terms: Displacement assays read how much labelled ligand stays bound in the presence of the test substance.

Experiment [2] has as its target Adenosine receptor A2a (Homo sapiens) (UniProt P29274). Description: Displacement of [3H]-ZM241385 from human adenosine A2A receptor expressed in HEK293 cell membranes at 0.1 uM after 90 mins relative to control. The gist of the method: as §1
In a further experiment the target is T2, Adenosine receptor A2b (Homo sapiens, UniProt P29275).
T2 sequence (P29275 whole entry): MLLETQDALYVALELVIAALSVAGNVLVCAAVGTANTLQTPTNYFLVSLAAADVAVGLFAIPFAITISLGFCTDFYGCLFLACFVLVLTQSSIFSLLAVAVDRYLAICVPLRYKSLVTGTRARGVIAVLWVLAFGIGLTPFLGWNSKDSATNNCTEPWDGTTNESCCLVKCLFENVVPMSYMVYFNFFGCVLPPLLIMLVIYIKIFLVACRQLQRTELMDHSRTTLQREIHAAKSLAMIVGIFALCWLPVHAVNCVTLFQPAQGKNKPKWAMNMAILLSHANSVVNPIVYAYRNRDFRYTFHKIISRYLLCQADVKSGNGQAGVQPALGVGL
Description: Displacement of [3H]-MRS-1754 from human adenosine A2B receptor expressed in HEK293 cell membranes after 90 mins. To be noted: read-out: Ki. The gist of the method: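 Membranes from HEK-293 cells stably expressing human A2B, ADA-treated, incubated with 1.6 nM [3H]-MRS-1754 in 50 mM Tris pH 6.5, 5 mM MgCl2, 1 mM EDTA, 1 U/ml ADA. Incubation 90 min at room temperature. Filtration; nonspecific binding with 100 µM NECA. Eight compound concentrations, each in triplicate; Ki derived by fitting.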

For experiment [3], the target named is T3, Adenosine receptor A1 (Homo sapiens) (UniProt P30542).
T3 sequence (whole entry): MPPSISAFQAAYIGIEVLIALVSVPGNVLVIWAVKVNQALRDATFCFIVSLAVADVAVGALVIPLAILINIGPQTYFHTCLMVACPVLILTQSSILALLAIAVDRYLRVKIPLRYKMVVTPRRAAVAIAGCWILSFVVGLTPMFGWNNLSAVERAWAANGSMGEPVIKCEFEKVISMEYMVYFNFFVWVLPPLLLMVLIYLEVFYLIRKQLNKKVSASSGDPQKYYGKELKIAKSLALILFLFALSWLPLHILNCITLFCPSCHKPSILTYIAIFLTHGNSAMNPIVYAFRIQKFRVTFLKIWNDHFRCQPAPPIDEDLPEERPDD
In words: Displacement of [3H]-DPCPX from human adenosine A1 receptor expressed in HEK293 cell membranes at 0.1 uM after 90 mins relative to control. The gist of the method: as §1

Chain of Adenosine receptor A2a (Homo sapiens) (P29274 whole entry): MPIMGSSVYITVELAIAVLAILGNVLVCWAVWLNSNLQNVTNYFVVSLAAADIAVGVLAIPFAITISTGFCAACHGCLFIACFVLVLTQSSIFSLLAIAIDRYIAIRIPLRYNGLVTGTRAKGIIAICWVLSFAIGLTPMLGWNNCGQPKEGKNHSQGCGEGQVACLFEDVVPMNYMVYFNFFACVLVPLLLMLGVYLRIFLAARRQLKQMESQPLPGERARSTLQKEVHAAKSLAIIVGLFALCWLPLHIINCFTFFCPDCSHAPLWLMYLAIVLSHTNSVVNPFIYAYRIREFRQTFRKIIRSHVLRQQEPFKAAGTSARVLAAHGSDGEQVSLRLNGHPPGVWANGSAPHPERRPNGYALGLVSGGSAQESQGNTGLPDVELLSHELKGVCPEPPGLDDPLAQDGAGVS

In the case of `CCCn1c(=O)c2[nH]c(-c3cnn(CC#Cc4ccccc4C(=O)OC)c3)nc2n(CCC)c1=O`, the inhibition in experiment [1] turned out to be 43%; in experiment [2] it was 41%; in experiment [3], 37%. In addition, the Ki on Adenosine receptor A2b is 12 nM.

With `CCCn1c(=O)c2[nH]c(-c3cnn(CC#Cc4cccc(F)c4)c3)nc2n(CCC)c1=O`, the inhibition in experiment [1] was found to be 0%; in experiment [2], 64%; in experiment [3], 87%. At Adenosine receptor A2b, the Ki amounted to 6.7 nM.

For the compound `CCCn1c(=O)[nH]c2nc(-c3cnn(CC#Cc4ccc(OC(F)(F)F)cc4)c3)[nH]c2c1=O`, the figures for the inhibition in experiment [1], in experiment [2] and in experiment [3] were 17%, 46% and 88%, respectively. At Adenosine receptor A2b, the Ki was 1.6 nM.

On to `CCCn1c(=O)[nH]c2nc(-c3cnn(CC#Cc4cccc(F)c4)c3)[nH]c2c1=O`, for which the inhibition in experiment [1] came to 0%; in experiment [2] it was 60%; in experiment [3], 53%. Besides, the Ki at Adenosine receptor A2b came to 3 nM.

On to `CCCn1c(=O)[nH]c2nc(-c3cnn(CC#Cc4cccc(OC(F)(F)F)c4)c3)[nH]c2c1=O`, for which the figures for the inhibition in experiment [1], in experiment [2] and in experiment [3] were 0%, 33% and 14%, respectively. In addition, the Ki on Adenosine receptor A2b is 2.8 nM.

Take `CCCn1c(=O)c2[nH]c(-c3cnn(CC#Cc4ccc(C(F)(F)F)cc4)c3)nc2n(CC)c1=O`: the inhibition in experiment [1] was found to be 14%; in experiment [2], 21%; in experiment [3] it was 66%. Further, on Adenosine receptor A2b, the Ki amounted to 12 nM.

In the case of `CCCn1c(=O)c2[nH]c(-c3cnn(CC#Cc4cccc(C(F)(F)F)c4)c3)nc2n(CCC)c1=O`, the values for the inhibition in experiment [1], in experiment [2] and in experiment [3] were 32%, 64% and 43%, respectively. For the same compound, the Ki on Adenosine receptor A2b was determined as 4.9 nM.

On to `CCCn1c(=O)[nH]c2nc(-c3cnn(CC#Cc4cccc(C(F)(F)F)c4)c3)[nH]c2c1=O`, for which the inhibition in experiment [1] is 0%; in experiment [2] it was 39%; in experiment [3] it was 26%. Besides, the Ki at Adenosine receptor A2b was 2.2 nM.

As for `CCCn1c(=O)c2[nH]c(-c3cnn(CC#Cc4ccc(C#N)cc4)c3)nc2n(CCC)c1=O`, the inhibition is 14% in experiment [1], 29% in experiment [2] and 14% in experiment [3]. Besides, the Ki at Adenosine receptor A2b came to 14 nM.

As to `CCCn1c(=O)c2[nH]c(-c3cnn(CC#Cc4ccccc4C(F)(F)F)c3)nc2n(CCC)c1=O`, the values for the inhibition in experiment [1], in experiment [2] and in experiment [3] were 25%, 29% and 52%, respectively. In addition, the Ki on Adenosine receptor A2b was found to be 29 nM.

With `CCCn1c(=O)c2[nH]c(-c3cnn(CC#CCN(CC)CC)c3)nc2n(CCC)c1=O`, the inhibition was determined as 69% in experiment [1], 59% in experiment [2] and 71% in experiment [3]. The Ki at Adenosine receptor A2b was determined as 200 nM.
